Screening data from PubChem BioAssay.
Sampled rows, rich in hits. Any-hit rate of the full collection: about 4%.
CHOP inh – inhibitors of CHOP induction in ER stress response | CHO-K1 CHOP-promoter luciferase, tunicamycin-induced, 15-18 h | inhibition, % at 10 µM | actives 3.8% (n = 220,000) | AID 2732;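 active = compounds that reduced the stress-induced luciferase reporter signal by more than about 70% of percent inhibition, limit read from the data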;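 also: 0% = tunicamycin plus vehicle and 100% = wells without tunicamycin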
MDM2 E3 inh – Mdm2 E3 ligase (human) inhibition; Q00987; cell-based MDM2 ubiquitination luciferase reporter, 2 h; 0 = plate control, 100 = twice control, blank-subtracted; signal enhancement, % at 5 µM; actives 0.11% (n = 210,000); AID 1230;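 active = signal enhancement of 30% or more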;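 also: luminescence tracks abundance of the self-degrading MDM2-luciferase fusion protein; higher signal means inhibition of MDM2 E3 ligase activity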
Target sequence (Q00987 whole entry, looked up, the tested form may be a part): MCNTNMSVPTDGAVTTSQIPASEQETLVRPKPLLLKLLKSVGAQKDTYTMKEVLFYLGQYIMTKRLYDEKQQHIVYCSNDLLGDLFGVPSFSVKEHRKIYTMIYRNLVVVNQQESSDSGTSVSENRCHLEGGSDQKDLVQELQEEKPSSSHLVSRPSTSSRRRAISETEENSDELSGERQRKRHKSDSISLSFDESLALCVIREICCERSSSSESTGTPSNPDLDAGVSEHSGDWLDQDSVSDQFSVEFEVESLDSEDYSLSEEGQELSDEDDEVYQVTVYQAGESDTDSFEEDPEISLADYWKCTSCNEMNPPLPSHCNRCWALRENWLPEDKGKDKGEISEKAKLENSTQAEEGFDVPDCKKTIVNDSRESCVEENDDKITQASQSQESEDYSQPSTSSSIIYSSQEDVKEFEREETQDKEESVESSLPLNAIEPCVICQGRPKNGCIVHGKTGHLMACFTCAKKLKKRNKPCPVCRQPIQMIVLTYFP
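Buffer or medium: Cells held in DMEM | Assay system: Stable mammalian line carrying autodegrading MDM2–luciferase fusion reporter | Quantity: 2000 cells/well | Times: 4 h settle plus 2 h compound, 37 °C | Doses: One concentration, 5 µM, with 0.2% DMSO | Technique: Luminescence with SteadyLite reagent, 15 min at room temperature | Benchmarks: Plate controls and plate blanks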
S1P3 antag – blocks the human S1P3 receptor | Q99500 | CHO S1P3 NFAT-BLA reporter, FRET fluorescence, antagonist mode | inhibition, % at 4.98 µM | actives 0.27% (n = 170,000) | AID 485;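 active = inhibition above the plate cutoff, the mean inhibition of test wells on that plate plus 3 SD, cut at about 28% in these data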;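 also: cells challenged with S1P at its EC80 of 0.8 µM; blue over green emission ratio from cleaved BLA substrate after 4 h stimulation; 0% = S1P-stimulated wells and 100% = unstimulated DMSO-only wells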
Hsp70 activator – Hsp70 transcriptional activation, primary screen; actives 0.04% (n = 200,000); AID 1203; activation, % at 10 µM; HeLa Hsp70 promoter luciferase reporter, luminescence; scaled: vehicle 0, proteasome-inhibitor control 100%;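 active = activation above the mean across all tested compounds plus 3 SD, cutoff set per campaign, cut at about 5.5% in these data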;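 also: 100% = MG132 at 30 µM as the positive control and 0% = DMSO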
* = called active by the depositor; . = no result shown.

SMILES	CHOP inh	MDM2 E3 inh	S1P3 antag	Hsp70 activator
Cn1c(CNC(=O)c2ccc(Cl)cc2)nnc1SCC(=O)Nc1sc2c(c1C#N)CCCC2	91*	-27	.	-1
O=C(Cc1ccccc1)N/N=C/c1cc(Br)c(Br)o1	76*	-4	.	0
NS(=O)(=O)c1ccc(N=Nc2c(O)ccc3ccccc23)cc1	74*	-25	9	0
O=C(Nc1ccc(CN2CCOCC2)cc1)c1ccc(-c2ccc(Br)cc2)o1	80*	-33	11	0
CC(=O)c1sc(NC(=O)C2(F)C(F)(F)C(F)(F)C(F)(F)C(F)(F)C2(F)F)nc1C	.	3	76*	-1
Cc1ccc(S(=O)(=O)c2c(C)nn(C(C)(C)C)c2OC(=O)C2CCCC2)cc1	77*	0	-2	0
CC(=O)NC(Cc1cccc(C)c1)C(=O)NC1CCN(C(=O)c2ccc([N+](=O)[O-])cc2)CC1 (stereo unspecified)	15	-22	5	0
O=C(CSc1nnnn1-c1cccc2ccccc12)Nc1ccc(N2CCOCC2)c(Cl)c1	71*	-20	.	0
Nc1ncnc2c1ncn2[C@@H]1O[C@H](CO)[C@H](O)C1O (stereo partly specified)	24	.	.	.
Cc1cc(/C=C2\NC(=O)N(Cc3ccc(Cl)cc3)C2=O)c(C)n1C	31	-11	-2	0
O=Cc1c[nH]c2ccc(S(=O)(=O)N3CCOCC3)cc12	-10	-3	0	-1
CCOc1ccccc1N(CC(=O)NCC1CCCO1)C(=O)CNS(=O)(=O)c1ccccc1 (stereo unspecified)	2	0	9	0
CS(=O)(=O)N1CC(C(=O)NC2CCCC2)Oc2ccc(Cl)cc21 (stereo unspecified)	13	-5	.	0
Nc1nonc1-n1nnc(C(=O)O)c1-c1cccs1	7	-18	10	0
CCOC(=O)C(C(=O)OCC)c1cc(Br)c2noc3c2c1C(=O)c1ccccc1-3	110*	0	.	0
COc1ccc(NC(=O)C(CC(=O)O)Cc2ccc(C)cc2)cc1 (stereo unspecified)	-7	18	-9	-1
Cc1ncc([N+](=O)[O-])n1CC(=O)NC1CCCCCC1	4	-16	-12	0
O=C1c2ccccc2C(Nc2ccc(Cl)cn2)N1Cc1ccccc1 (stereo unspecified)	80*	-4	.	0
CC(=O)N1NC(=Nc2ccccc2)SC1(C)C	15	-2	10	0
O/C(=C\Sc1nnc(Cc2ccccc2)o1)c1ccc(Br)cc1	35	-34	81*	0
CCOC(=O)N/N=C\C=C\c1ccc2c(c1)OCO2	7	-12	-12	0
CN(/N=C\c1ccc(O)c(O)c1)c1nc(-c2ccccc2)cc(-c2ccccc2)n1	103*	-2	8	0
Cc1ccc2oc(=O)n(Cc3ccccc3OC(C)C)c2c1	84*	-38	6	0
COc1cc(/C=N/O)ccc1OCc1ccc(C(=O)O)cc1	90*	-6	.	-1
COc1cc(C(=O)Nc2ccc(-c3nc4cc(C)ccc4o3)c(O)c2)cc(OC)c1OC	8	-5	38	0
SMILES	CHOP inh	MDM2 E3 inh	S1P3 antag	Hsp70 activator
COc1ccc(CC(=O)Nc2ccc(-c3nnc(-c4ccccc4)o3)cc2)cc1OC	74*	11	9	1
CCOC(=O)CN1c2ccccc2NC(=O)CC1C (stereo unspecified)	10	-15	17	0
O=C(/C=C/c1ccccc1Cl)Nc1ccc2c(c1)C(=O)NC2=O	94*	-13	-22	0
O=C(Nc1ccc(Cl)cn1)c1ccc(COCC(F)(F)C(F)F)o1	96*	-12	14	0
Cc1cc(C(=O)NCCCN2CCN(C3CCCCC3)CC2)n(-c2ccccc2)n1	-10	-14	1	0
O=C(c1ccccc1Oc1ccc(C(F)(F)F)cc1[N+](=O)[O-])N1CCOCC1	21	-7	9	0
CCc1ccc(NC(=O)c2c(C(=O)Nc3ccccc3)sc3nc(C)cc(=O)n23)cc1	82*	3	-15	0
Clc1ccc(OCCN2CCN(c3ncnc4sccc34)CC2)cc1	.	-27	64*	0
O=C(Cn1c(NCCCO)nc2ccccc21)c1cccs1	.	.	-54	0
COc1ccc(-c2nc(SC)n(C(=O)c3ccco3)n2)cc1	72*	9	11	0
CCNc1nc(NC(C)C)nc(N(C#N)CCOc2ccc(Cl)cc2Cl)n1	76*	1	18	0
CC1CCN(C(=O)Cn2c(=O)n(CCc3ccccc3)c(=O)c3ccccc32)CC1	88*	-3	-20	0
Fc1ccc(-n2c(Cc3ccccc3)nnc2SCc2nc(-c3cccs3)no2)cc1	75*	4	5	0
Cn1c(Cn2c(=O)sc3ccccc32)nnc1SCC(=O)Nc1ccccc1F	-5	-5	99*	0
NS(=O)(=O)c1ccc(NC(=S)N2CCN(c3ccc(Cl)c(Cl)c3)CC2)cc1	87*	-3	-4	-1
CC1Cc2ccccc2N1C(=O)CSc1nnc(Cn2nnc3ccccc32)n1C (stereo unspecified)	72*	-10	-14	0
CC(C)N1CCC(N2CCN(Cc3nc4ccccc4s3)CC2CCO)CC1 (stereo unspecified)	4	.	1	.
CCN(CC)CCOC(=O)c1ccc2c(c1)OCCO2	20	-10	.	0
CCCCCn1c(Sc2nc3ccccc3s2)nc2c1c(=O)[nH]c(=O)n2C	76*	-24	-30	-1
CC1C(c2ccccc2)C(C#N)(C#N)C2(C#N)C(=O)NC1(N)C2C (stereo unspecified)	11	-16	.	0
Cc1ccc(SC(c2ccccc2)C(Cn2cncn2)C(=O)c2ccccc2)cc1 (stereo unspecified)	-11	2	.	0
O=C(CN1CCCC1)Nc1ccccc1Cl	12	-3	.	0
CC1(C)Cc2c(c(N3CCOCC3)nc3sc(C(N)=O)c(N)c23)CO1	-4	-23	11	.
O=C(Nc1ccc(Cl)cc1)OC(CN1CCCCC1)C(F)(F)F (stereo unspecified)	74*	-9	.	3
Cc1onc(-c2c(F)cccc2Cl)c1C(=O)N=C(N)N1CC(C)OC(C)C1 (stereo unspecified)	-5	-6	-7	.
SMILES	CHOP inh	MDM2 E3 inh	S1P3 antag	Hsp70 activator
COc1ccc(NC(=O)c2cccc([N+](=O)[O-])c2)cc1	-7	-22	6	0
O=C(NCCc1ccccc1)c1ccc2nc(-c3ccco3)c(-c3ccco3)nc2c1	-18	-25	.	0
CCNc1nc(NCC)nc(OCCNS(=O)(=O)c2ccccc2)n1	8	-10	-2	.
Cc1ccc(C2N(c3cccc(Cl)c3)C(=O)N3CCCN23)cc1 (stereo unspecified)	6	-12	-5	.
CCn1cc(C(=O)O)c(=O)c2cc(F)c(N3CCN(S(=O)(=O)c4ccc(Br)cc4)CC3)cc21	76*	-2	-13	0
O=C(Cc1c(Sc2ccccc2)c2ccccc2n1Cc1ccccc1)NCCO	12	-11	-4	0
C=CCN=C1CC(C)(C)C(C(=O)OC)C(O)=C1C(=O)CCC (stereo unspecified)	1	.	-5	0
